According to ChEMBL document CHEMBL4706580, “4-Amino-1,2,4-triazole-3-thione-derived Schiff bases as metallo-β-lactamase inhibitors” (Eur J Med Chem, 2020):
Activity calls are given as the source filed them. The calls are words filed in the database; no cut-off is given here.

What was measured:
[1] = Inhibition of beta-lactamase IMP-1 (unknown origin) expressed in Escherichia coli BL21(DE3) using imipenem as substrate by measuring substrate hydrolysis at 200 uM by spectrophotometric analysis
In short: (§1)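 Purified enzyme (overproduced in E. coli BL21(DE3), pET-9a; ion-exchange and gel filtration), 1-70 nM final. Reporter substrate 150 μM imipenem, read at 300 nm, 30 °C, 50 mM HEPES pH 7.5. Single-point screen at 100 or 200 μM; Ki from v0/vi vs [I] (0.5–1,000 μM final) assuming competitive inhibition, or Dixon plot. Triplicate.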

[2] = Inhibition of beta-lactamase NDM1 (unknown origin) expressed in Escherichia coli BL21(DE3) using cefotaxime/nitrocefin as substrate by measuring substrate hydrolysis at 100 uM by spectrophotometric analysis
[3] = Inhibition of beta-lactamase VIM2 (unknown origin) expressed in Escherichia coli BL21(DE3) using imipenem as substrate by measuring substrate hydrolysis by spectrophotometric analysis; in short: as §1
[4] = Binding affinity to beta-lactamase VIM-2 expressed in Escherichia coli BL21(DE3) assessed as association constant at 25 degC by isothermal titration calorimetry
In short: (§2)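 VIM-2 (19 μM) in 10 mM HEPES-NaOH, 0.15 M NaCl, 50 μM ZnSO4, pH 7.5, DMSO matched to ligand (1-2% final). One 0.5 μl then 19 × 2 μl injections of compound (200-400 μM), 150 s apart, 25 °C. Buffer dilution heats subtracted; nonlinear least-squares fit for n, Ka, ΔH; compound concentration adjusted in fitting so n ≈ 1.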

[5] = Inhibition of beta-lactamase L1 (unknown origin) expressed in Escherichia coli BL21(DE3) using nitrocefin as substrate by measuring substrate hydrolysis at 200 uM preincubated for 30 mins by spectrophotometric analysis
[6] = Binding affinity to beta-lactamase VIM-2 expressed in Escherichia coli BL21(DE3) assessed as change in entropy at 25 degC by isothermal titration calorimetry; in short: as §2
[7] = Binding affinity to beta-lactamase VIM-2 expressed in Escherichia coli BL21(DE3) assessed as change in enthalpy at 25 degC by isothermal titration calorimetry; in short: as §2
[8] = Binding affinity to beta-lactamase VIM-2 expressed in Escherichia coli BL21(DE3) assessed as dissociation constant at 25 degC by isothermal titration calorimetry; in short: as §2
[9] = Inhibition of beta-lactamase VIM4 (unknown origin) expressed in Escherichia coli BL21(DE3) using imipenem as substrate by measuring substrate hydrolysis by spectrophotometric analysis; in short: as §1
[10] = Inhibition of beta-lactamase L1 (unknown origin) expressed in Escherichia coli BL21(DE3) using nitrocefin as substrate by measuring substrate hydrolysis at 100 uM preincubated for 30 mins by spectrophotometric analysis
In short: (§3)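 Enzyme 0.2–0.8 nM in 25 mM HEPES pH 7.5 with 50 μM ZnCl2 final, pre-incubated 30 min at 21 °C with inhibitor (100 μM screen). Nitrocefin 100 μM final, read at 482 nm, 30 °C. Residual activity vs three uninhibited samples; Ki (1–100 μM inhibitor) from Hanes linearization, competitive model. Triplicate.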

[11] = Binding affinity to beta-lactamase VIM-2 expressed in Escherichia coli BL21(DE3) assessed as Gibbs free energy at 25 degC by isothermal titration calorimetry; in short: as §2
[12] = Inhibition of beta-lactamase IMP-1 (unknown origin) expressed in Escherichia coli BL21(DE3) using imipenem as substrate by measuring substrate hydrolysis at 100 uM by spectrophotometric analysis; in short: as §1
[13] = Inhibition of beta-lactamase NDM1 (unknown origin) expressed in Escherichia coli BL21(DE3) using cefotaxime/nitrocefin as substrate by measuring substrate hydrolysis at 200 uM by spectrophotometric analysis
[14] = Inhibition of beta-lactamase VIM4 (unknown origin) expressed in Escherichia coli BL21(DE3) using imipenem as substrate by measuring substrate hydrolysis at 100 uM by spectrophotometric analysis; in short: as §1
[15] = Inhibition of beta-lactamase CphA (unknown origin) expressed in Escherichia coli BL21(DE3) using imipenem as substrate by measuring substrate hydrolysis at 100 uM by spectrophotometric analysis
In short: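 Enzyme 0.2–0.8 nM in 15 mM cacodylate pH 6.5, no added zinc, pre-incubated 30 min at 21 °C with inhibitor (100 μM screen). Imipenem substrate added from 10 mM stock; hydrolysis at 300 nm, 30 °C. Residual activity vs three uninhibited samples; Ki (1–100 μM inhibitor) by Hanes linearization, competitive model. Triplicate.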

[16] = Inhibition of beta-lactamase VIM2 (unknown origin) expressed in Escherichia coli BL21(DE3) using imipenem as substrate by measuring substrate hydrolysis at 100 uM by spectrophotometric analysis; in short: as §1
[17] = Inhibition of beta-lactamase CphA (unknown origin) expressed in Escherichia coli BL21(DE3) using imipenem as substrate by measuring substrate hydrolysis at 200 uM by spectrophotometric analysis
[18] = Inhibition of beta-lactamase VIM4 (unknown origin) expressed in Escherichia coli BL21(DE3) using imipenem as substrate by measuring substrate hydrolysis at 200 uM by spectrophotometric analysis; in short: as §1
[19] = Inhibition of beta-lactamase VIM2 (unknown origin) expressed in Escherichia coli BL21(DE3) using imipenem as substrate by measuring substrate hydrolysis at 200 uM by spectrophotometric analysis; in short: as §1
[20] = Inhibition of beta-lactamase IMP-1 (unknown origin) expressed in Escherichia coli LZ2310 assessed as potentiation of ceftazidime antibacterial activity by measuring ceftazidime induced diameter of inhibition zone at 40 uM incubated for 18 hrs by disk diffusion method (reference value: 9 mm)
In short: (§4)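 Efflux-deficient E. coli LZ2310 (NorE, MdfA, AcrA knocked out) carrying pLB-II with the cloned MBL gene. Mueller-Hinton, CLSI disk diffusion; antibiotic disks (30 µg cefoxitin for VIM-2, 10 µg ampicillin for VIM-4, 30 µg ceftazidime for NDM-1/IMP-1) loaded with inhibitor in DMSO (≤15 µL). Zone diameter after 18 h, 35 ± 1 °C; DMSO and 220 µg EDTA controls. Triplicate.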

[21] = Inhibition of beta-lactamase L1 (unknown origin) expressed in Escherichia coli BL21(DE3) using nitrocefin as substrate by measuring substrate hydrolysis preincubated for 30 mins by spectrophotometric analysis; in short: as §3
[22] = Inhibition of beta-lactamase IMP-1 (unknown origin) expressed in Escherichia coli BL21(DE3) using imipenem as substrate by measuring substrate hydrolysis by spectrophotometric analysis; in short: as §1
[23] = Inhibition of beta-lactamase VIM-4 (unknown origin) expressed in Escherichia coli LZ2310 assessed as potentiation of ampicillin antibacterial activity by measuring ampicillin induced diameter of inhibition zone at 40 uM incubated for 18 hrs by disk diffusion method (reference value: 6 mm); in short: as §4
[24] = Inhibition of beta-lactamase VIM-2 (unknown origin) expressed in Escherichia coli LZ2310 assessed as potentiation of cefoxitin antibacterial activity by measuring cefoxitin induced diameter of inhibition zone at 40 uM incubated for 18 hrs by disk diffusion method (reference value: 14 mm); in short: as §4

Row | SMILES | inhibition [2] | inhibition [5] | Ki [9] [µM] | inhibition [10] | inhibition [12] | inhibition [13] | inhibition [14] | inhibition [15] | inhibition [16] | inhibition [17] | inhibition [19] | also measured
1 | Oc1ccc(/C=N/n2c(-c3cccc(Br)c3)n[nH]c2=S)c(O)c1 | 45% | inactive | 13 | inactive | inactive |  |  |  |  |  |  | inhibition [1]: inactive; Ki [3]: 0.62 µM; Ka [4]: 3.1 10^6/M; -TdeltaS [6]: -1.6 kcal/mol; deltaH [7]: -10.4 kcal/mol; Kd [8]: 0.323 µM; deltaG [11]: -8.8 kcal/mol
2 | Cc1ccccc1-c1n[nH]c(=S)n1/N=C/c1ccccc1O | inactive | inactive |  | inactive | 41% | inactive | 38% | inactive | 62% | inactive |  | 
3 | Oc1ccc(/C=N/n2c(CC(c3ccccc3)c3ccccc3)n[nH]c2=S)c(O)c1 |  |  |  | 35% | 35% |  | inactive | inactive |  | inactive |  | inhibition [18]: inactive
4 | S=c1[nH]nc(-c2ccccc2)n1/N=C/c1ccccc1 | inactive | inactive |  | inactive | 60% | inactive | inactive | inactive | inactive | inactive | inactive | inhibition [18]: inactive
5 | S=c1[nH]nc(-c2cc(Cl)cc(Cl)c2)n1/N=C/c1ccc(OCc2ccccc2)cc1 |  |  | 0.6 |  |  |  |  | inactive | inactive | inactive | inactive | inhibition zone (IZ) [20]: 9 mm; Ki [21]: 18 µM; Ki [22]: 0.1 µM; inhibition zone (IZ) [23]: 6 mm
6 | Cc1ccccc1-c1n[nH]c(=S)n1/N=C/c1ccc(O)c(C(=O)O)c1 |  |  | 1.4 |  | 45% |  |  | 39% |  |  |  | Ki [3]: 2 µM; inhibition zone (IZ) [24]: 14 mm; Ka [4]: 7.7 10^6/M; -TdeltaS [6]: -1.1 kcal/mol; Ki [21]: 13 µM; deltaH [7]: -9.1 kcal/mol; Kd [8]: 1.3 µM; deltaG [11]: -8 kcal/mol; inhibition zone (IZ) [23]: 6 mm
7 | O=C(O)c1ccccc1/C=N/n1c(-c2ccccn2)n[nH]c1=S |  | inactive |  | inactive | inactive | 60% | 62% | inactive | inactive | inactive | inactive | inhibition [1]: inactive
